Calb FLC = C. albicans growth inhibition with fluconazole, primary screen, CaCi-2 strain, Alamar Blue fluorescence | C. albicans CaCi-2 (fluconazole-resistant clinical isolate) + fluconazole, 48 h | growth inhibition, % (no concentration beside the values) | actives 0.57% (n = 300,000) | AID 1979, 2009;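 active = growth inhibition above about 58% in most replicates, limit read from the data, passing the limit was not always enough; inconclusive = exactly half the replicates above a set limit; inactive = most replicates below a set limit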;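 note: all wells also contain fluconazole at 8 µg/ml as a sub-toxic cotreatment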
NALP1 inh = NALP1 inflammasome inhibitors in reconstituted yeast, colorimetric, S. cerevisiae, triplicate retest | inhibition, % at 10 µM | actives 0.61% (n = 280,000) | AID 2071, 2009 | S. cerevisiae NALP1/ASC/caspase-1 growth, X-gal OD620, 72 h; in the data active = inhibition mostly above about 24%, no sharp cut-off; inactive = mostly below about 32%
NLRP3 yeast inh = NALP3 inflammasome inhibitors in reconstituted yeast, primary screen, luminescence, uHTS | AID 2825, 2010 | actives 0.39% (n = 330,000) | inhibition, % at 10 µM | Yeast reconstituted NLRP3/ASC/caspase-1, beta-gal luminescence, 24 h;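 active = inhibition of 50% or more; inactive = inhibition below 50%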
PolyA inhibitor = polyadenylation inhibitors in yeast reporter cells, primary screen, luminescence, S. cerevisiae; S. cerevisiae SKY197-pL101 polyadenylation reporter, beta-gal luminescence; efflux-impaired pdr1/pdr3 knockout yeast; score 100 = 6 SD above DMSO; activity score, % at 12 µM; actives 0.02% (n = 300,000); AID 1875, 2009;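 active = lowest replicate activity score at least 50, where 100 means six control SD above control mean; inconclusive = lowest score under 50 but half or more replicates reach 50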;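 note: yeast exposed to compound for 9 h at 30 °C; higher score means more reporter readthrough which indicates perturbed polyadenylation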
Lmaj promast = Leishmania major promastigote growth inhibition, primary screen | Leishmania major promastigotes, resazurin fluorescence viability | inhibition, % at 10 µM | actives 9% (n = 200,000) | AID 1063, 2008; in the data active = inhibition above about 50%;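 note: promastigotes grown with compound for 44 hours at 28 °C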
T cruzi inh = inhibitors of intracellular T. cruzi growth, primary screen, luminescence, NIH3T3 host cells; actives 1.4% (n = 300,000); inhibition, % (test concentration not listed); T. cruzi beta-gal in NIH3T3, 90 h; AID 1885, 2009;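 active = mean inhibition across valid replicates above about 55%, limit read from the data; inconclusive = mean below that limit but half or more replicates reach it; inactive = mean below it, under half of replicates reach it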;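 note: signal also drops with host cell toxicity which is not excluded here; higher percent means less beta-gal luminescence so fewer parasites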
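assay system = mouse NIH/3T3 fibroblasts infected with β-gal-expressing T. cruzi Tulahuen C4 | input = 5,000 NIH/3T3 host cells per well | buffer or medium = DMEM plus 2% FBS | timing = 3 h host attachment, then at least 90 h co-culture | measured by = GalScreen luminescence, 60 min | evaluation = luminescence reflecting intracellular parasite burden, expressed as percent inhibition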
Large screens that a line does not name were inactive. This excerpt belongs to a sample that is enriched for hits.

CCC(C)NCC(O)(c1ccc(Cl)cc1)c1ccc(Cl)cc1 (configuration not stated)	none
CCc1c(C(=O)Nc2ccc(S(=O)(=O)N3CCOCC3)cc2)csc1C	none
Cc1cc(C(=O)N/N=C/c2cc(Br)cc(Br)c2OC(=O)c2ccccc2)n[nH]1	Lmaj promast 81
CN(C)CCCN(C(=O)c1ccc(S(=O)(=O)N(C)Cc2ccccc2)cc1)c1nc2c(F)cccc2s1	none (no result: Lmaj promast)
CC(c1ccccc1)N1CCn2c(nc3cc(NS(C)(=O)=O)ccc32)C1 (configuration not stated)	Calb FLC 109
Nc1ncnc2c1ncn2[C@@H]1O[C@H](CO)C[C@@H]1O	T cruzi inh 61 (no result: Lmaj promast)
O=C(C[C@@H]1C/C=C/CC[C@@H](Cc2ccc(F)cc2)C(=O)OC[C@H](Cc2ccccc2)NC1=O)N[C@H](CO)Cc1ccccc1	none (no result: Calb FLC, NALP1 inh, PolyA inhibitor, Lmaj promast, T cruzi inh)
CC1(C)Cc2c(cnn2-c2ccccc2)C(NC(=O)CCN2CCCC2=O)C1 (configuration not stated)	none (no result: Lmaj promast)
O=C1N=C(N2CCN(c3ccccc3)CC2)S/C1=C\c1cn[nH]c1-c1ccccc1	Lmaj promast 52
Cc1cc(C(=O)N=Nc2c(O)n(C(C)C)c3ccccc23)n[nH]1	none
CN(c1ccccc1)S(=O)(=O)c1ccc(Cl)c(C(=O)Nc2nn[nH]n2)c1	none
O=C(Cn1cc(C(=O)C2CC2)c2ccccc21)NC1CCCC1	none
Fc1ccc(COc2ccccc2CNCc2ccncc2)cc1	Lmaj promast 98, T cruzi inh 56
COc1cccc(/C=N/n2c(N)c(S(=O)(=O)c3cccs3)c3nc4ccccc4nc32)c1	Calb FLC inconclusive
CCOc1ccc2nc(NC3=NC(c4ccc(OC)cc4)CC(=O)N3)nc(C)c2c1 (configuration not stated)	none
C/C(=N\NC(N)=S)C12CC3CC(CC(C3)C1)C2	Lmaj promast 101
COCCn1c(=NC(=O)c2ccc(S(=O)(=O)N3CCc4ccccc4C3)cc2)sc2cc(S(N)(=O)=O)ccc21	Lmaj promast 99
O=C1Nc2ccccc2/C1=C/C(=O)c1cccs1	Lmaj promast 100.3
Cc1cc(/C=N/n2cnnc2)c(C)n1-c1ccc(OCc2ccccc2F)cc1	Lmaj promast 77
Cc1ccc(C(C)C)cc1OCCCCN1CCCC1	Lmaj promast 99
NC1=NC(=O)/C(=C/c2ccccc2OS(=O)(=O)c2ccccc2)S1	none
Clc1cccc(Cl)c1/C=C/c1nc2ccccc2[nH]1	Lmaj promast 98
COc1ccccc1N1CCN(C(=O)c2cc3c(s2)CCCCC3)CC1	none (no result: Lmaj promast)
CC1=C(C)CC(C(=O)NCc2c(F)cccc2Cl)C(C(=O)O)C1 (configuration not stated)	none (no result: Lmaj promast)
CC(=O)N1CCc2c(sc3c2c(=O)n(-c2ccccc2)c(=O)n3Cc2ccccc2Cl)C1	Lmaj promast 98.0
COC(=O)CCCC(=O)N1CCC(CO)(CCc2ccccc2)CC1	none (no result: Lmaj promast)
Cc1nnc(SCC(=O)Nc2sccc2C(N)=O)s1	none (no result: Calb FLC, NALP1 inh, PolyA inhibitor, Lmaj promast, T cruzi inh)
Cc1c(C(=O)O)cccc1-n1c(C)cc(/C=N/Nc2ccc([N+](=O)[O-])cn2)c1C	none (no result: Lmaj promast)
COc1cccc(NC(=O)COC(=O)C2CCCCC2)c1	none (no result: Calb FLC, NALP1 inh, PolyA inhibitor, Lmaj promast, T cruzi inh)
O=C(c1ccc(NS(=O)(=O)c2ccc(F)cc2)cc1)N1CCCCC1	none (no result: NALP1 inh, Lmaj promast)
O=C(CSc1nnc(C2CC2)n1C1CC1)c1cc(F)ccc1F	none (no result: Calb FLC, NALP1 inh, PolyA inhibitor, Lmaj promast, T cruzi inh)
O=C(Nc1ccccc1Cl)c1ccc([N+](=O)[O-])o1	Calb FLC 100 (no result: Lmaj promast)
O=C(c1ccccc1Cl)N1N=C(c2cccs2)CC1c1cccc(O)c1 (configuration not stated)	none (no result: Lmaj promast)
COc1ccc(N/N=C(/N=Nc2nc(C)cc(=O)[nH]2)c2ccccc2)cc1	Lmaj promast 100
CCCOc1ccc(-c2nc(SCc3ccccc3)[nH]c(=O)c2C#N)cc1OC	T cruzi inh 56.1 (no result: Lmaj promast)
Nc1c(N2CCCCC2)c2ccccc2oc1=O	none
Cc1ccc(C)c(N2CCN(C(=O)c3ccc(CS(=O)Cc4cccc(Cl)c4)o3)CC2)c1 (configuration not stated)	none (no result: Lmaj promast)
CCOC(=O)c1c(NC(=O)c2ccco2)sc2c1CCCC2	none
C=CC[C@@H](CC(=O)N[C@@H](CO)Cc1ccccc1)C(=O)N[C@@H](COC(=O)[C@@H](CC=C)Cc1ccc(F)cc1)Cc1ccccc1	none (no result: Calb FLC, NALP1 inh, PolyA inhibitor, Lmaj promast, T cruzi inh)
Cc1c(/C=N/NC(=O)c2ccc(O)cc2)c2ccccn2c1C(=O)c1ccc(F)cc1	Lmaj promast 92
Cc1ccc(NC(=S)N(CCCN2CCCC2)Cc2cccn2Cc2ccc(Cl)cc2)cc1C	Lmaj promast 100.5
CN(C)CCCN(C(=O)c1nc2ccccc2s1)c1nc2ccc(F)cc2s1	T cruzi inh 67 (no result: NALP1 inh, Lmaj promast)
COc1ccc(NC(=S)Nc2cccc([N+](=O)[O-])c2)cc1	Lmaj promast 87
CN1CCN(S(=O)(=O)c2cccc(C(=O)N3CCN(c4ccccc4)CC3)c2)CC1	none (no result: Calb FLC, NALP1 inh, PolyA inhibitor, Lmaj promast, T cruzi inh)
CCOC(=O)C1CCCN(C2CCN(Cc3nc(Cc4ccccc4)no3)CC2)C1 (configuration not stated)	Calb FLC inconclusive
C#CCCOC(=O)N1C2=NC(C(=O)OC)=C(C(=O)OC)[C@@H]3Nc4ccccc4[C@]23C[C@H]1C(=O)OC	none (no result: NALP1 inh, NLRP3 yeast inh, Lmaj promast)
COCCn1c(-c2ccccc2)nc2oc3cc(OC)ccc3c(=O)c2c1=O	none
Cc1csc(N/N=C/c2c(F)cccc2Cl)n1	none (no result: Lmaj promast)
C/C(CC1(O)C(=O)N(C)c2ccccc21)=N\O (configuration not stated)	none
Cc1cc(C(=O)N/N=C/c2cc(Cl)cc([N+](=O)[O-])c2O)c2ccccc2n1	Calb FLC 79
CN1C(=O)C2(c3ccccc31)N(C)CC(c1ccccn1)C21SC(=S)N(Cc2ccco2)C1=O (configuration not stated)	Lmaj promast 100
O=C(COC(=O)CNS(=O)(=O)c1cccc(Br)c1)Nc1ccccc1Sc1ccccc1	none
O=C(/C=C/c1ccccc1)Nc1nnc(-c2ccco2)o1	Lmaj promast 65
Cc1cc(Nc2ccccc2Cl)n2nnnc2n1	Lmaj promast 87
Cc1ccc(C)c(NC(=O)c2ccccc2NC(=O)C2CCCO2)c1 (configuration not stated)	none
c1ccc(-c2csc(Nc3cccnc3)n2)nc1	Lmaj promast 58
CCOc1cccc(-c2cc(-c3n[nH]c(=S)n3CC)c3ccccc3n2)c1	Calb FLC 69
Cc1cc(C)c2sc(N(CCCN(C)C)C(=O)c3ccc(S(=O)(=O)N(C)C4CCCCC4)cc3)nc2c1	T cruzi inh 55 (no result: NALP1 inh, Lmaj promast)
COCCSc1ccccc1C(=O)Nc1cc([N+](=O)[O-])ccc1OC	none
Nc1ccc2nc(-c3ccccc3)c(-c3ccccc3)nc2c1	none (no result: Lmaj promast)
O=C(CCN1CCN(c2ccccc2F)CC1)c1ccc(Br)cc1	Lmaj promast 83.3

Screening data as filed in PubChem.
